ChEMBL document CHEMBL3272141, “Potential long-acting anticonvulsants. 2. Synthesis and activity of succinimides containing an alkylating group on nitrogen or at the 3 position” (J Med Chem, 1977)
Calls of active or inactive are those of the source. No cut-off for these calls is given here.

Experiments:
Mus musculus [1] = assay: Anticonvulsant activity against maximal electroshock-induced seizures in Carworth Farms No.1 mouse up to 300 mg/kg; assay type: functional, organism-based; parameters: dose 300 mg/kg
Summary of the method: (§1)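 Male Carworth Farms No. 1 mice were used, with the highest dose tested being 300 mg/kg.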

Mus musculus [2] = assay: Anticonvulsant activity against metrazole-induced seizures in Carworth Farms No.1 mouse up to 300 mg/kg; assay type: functional, organism-based; parameters: dose 300 mg/kg; summary of the method: as §1

In the case of `Nc1ccc(CCN2C(=O)CC(c3ccccc3)C2=O)cc1` (stereo not drawn), the Activity (Mus musculus [1]) was “inactive” and the Activity (Mus musculus [2]) was “inactive”.
For `O=C1CC(c2ccccc2)C(=O)N1CCc1ccccc1` (stereo not drawn), the Activity (Mus musculus [1]) was “inactive” and the Activity (Mus musculus [2]) was “inactive”.
With `CN1C(=O)C(CCNC(=O)CCl)C(C)(c2ccccc2)C1=O` (stereo not drawn) the Activity (Mus musculus [1]) was “inactive” and the Activity (Mus musculus [2]) was “inactive”.
For `NCCN1C(=O)CC(c2ccccc2)C1=O` (stereo not drawn), the Activity (Mus musculus [1]) was “inactive” and the Activity (Mus musculus [2]) was “inactive”.
In the case of `O=C(CCl)NCCCN1C(=O)CC(CCCNC(=O)CCl)(c2ccccc2)C1=O` (stereo not drawn), the Activity (Mus musculus [1]) was “inactive” and the Activity (Mus musculus [2]) was “inactive”.
With `N#CCN1C(=O)CC(c2ccccc2)C1=O` (stereo not drawn) the Activity (Mus musculus [1]) was “inactive” and the Activity (Mus musculus [2]) was “inactive”.
In the case of `O=C(CCl)Nc1ccc(CCN2C(=O)CC(c3ccccc3)C2=O)cc1` (stereo not drawn), the Activity (Mus musculus [1]) was “inactive” and the Activity (Mus musculus [2]) was “inactive”.
With `O=C(CCl)N1C(=O)CC(c2ccccc2)C1=O` (stereo not drawn) the Activity (Mus musculus [1]) was “inactive” and the Activity (Mus musculus [2]) was “inactive”.
`O=C(CCl)NCCN1C(=O)CC(c2ccccc2)C1=O` (stereo not drawn) was tested, and the Activity (Mus musculus [1]) was “inactive” and the Activity (Mus musculus [2]) was “inactive”.
`O=C1CC(c2ccccc2)C(=O)N1CCc1ccc(N2C(=O)C=CC2=O)cc1` (stereo not drawn) was tested, and the Activity (Mus musculus [1]) was “inactive” and the Activity (Mus musculus [2]) was “inactive”.
In the case of `O=C(O)/C=C\C(=O)Nc1ccc(CCN2C(=O)CC(c3ccccc3)C2=O)cc1` (stereo not drawn), the Activity (Mus musculus [1]) was “inactive” and the Activity (Mus musculus [2]) was “inactive”.
In the case of `CC(=O)Nc1ccc(CCN2C(=O)CC(c3ccccc3)C2=O)cc1` (stereo not drawn), the Activity (Mus musculus [1]) was “inactive” and the Activity (Mus musculus [2]) was “inactive”.
In the case of `O=C1C=CC(=O)N1CCN1C(=O)CC(c2ccccc2)C1=O` (stereo not drawn), the Activity (Mus musculus [1]) was “inactive” and the Activity (Mus musculus [2]) was “inactive”.
With `O=C(O)/C=C\C(=O)NCCN1C(=O)CC(c2ccccc2)C1=O` (stereo not drawn) the Activity (Mus musculus [1]) was “inactive” and the Activity (Mus musculus [2]) was “inactive”.
